# From ChEMBL document CHEMBL2440036, “3-[2-(Aminomethyl)-5-[(pyridin-4-yl)carbamoyl]phenyl] benzoates as soft ROCK inhibitors” (Bioorg Med Chem Lett, 2013)
# The source made the active and inactive calls. The calls are words filed in the database; no cut-off is given here.
# Assays:
# [1] = Half life in human plasma by LC-MS/MS analysis; assay type: ADME, cell-free
# [2] = Inhibition of ROCK in rat A7r5 cells assessed as inhibition of MLC phosphorylation by direct ELISA; assay type: cell-based
# [3] = Drug degradation in human plasma after 60 mins by LC-MS/MS analysis; assay type: ADME, cell-free; settings: read-out: Drug degradation
# [4] = molecular target: Rho-associated protein kinase 2 (Homo sapiens, UniProt O75116); experiment: Inhibition of ROCK2 (unknown origin) using long S6 kinase peptide as substrate by radiometric assay
# [5] = Stability of the compound in PBS buffer at pH 7.4; assay type: physicochemical
# [6] = Apparent permeability of the compound at 10 uM after 5 hrs by PAMPA; assay type: ADME
# [7] = Half life in aqueous humor of New Zealand white rabbit assessed as specific hydrolytic activity at 20 uM by LC-MS/MS analysis; assay type: ADME, tissue-based, Oryctolagus cuniculus, Aqueous humor of eyeball
# In short: (§1)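 Test compound was incubated with ocular tissues from ocular normotensive New Zealand White rabbits, and its degradation rate was followed. Specific hydrolytic activity (pmol min-1 mg-1) was calculated by normalizing the degradation rate to tissue weight. Aqueous humor half-life refers to undiluted aqueous humor.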
# Oryctolagus cuniculus [8] = species: Oryctolagus cuniculus; experiment: Toxicity in New Zealand white rabbit assessed as hyperemia; assay type: organism-based; settings: in vivo
# Oryctolagus cuniculus [9] = experiment: Reduction of IOP in New Zealand white rabbit eye administered topically after 6 hrs relative to vehicle-treated control; assay type: functional
# [10] = Drug degradation in conjunctiva of New Zealand white rabbit assessed as specific hydrolytic activity at 20 uM after 4 hrs by LC-MS/MS analysis; assay type: ADME, tissue-based, Oryctolagus cuniculus; in short: as §1
# [11] = Drug degradation in sclera of New Zealand white rabbit assessed as specific hydrolytic activity at 20 uM after 4 hrs by LC-MS/MS analysis; assay type: ADME, tissue-based, Oryctolagus cuniculus; in short: as §1
# [12] = Drug degradation in cornea of New Zealand white rabbit assessed as specific hydrolytic activity at 20 uM after 4 hrs by LC-MS/MS analysis; assay type: ADME, tissue-based, Oryctolagus cuniculus; in short: as §1
# Oryctolagus cuniculus [13] = experiment: Reduction of IOP in New Zealand white rabbit eye administered topically after 3 hrs relative to baseline; assay type: functional; design: scale not given: the % may be the effect or the level left
# [14] = Drug degradation in vitreous humor of New Zealand white rabbit assessed as specific hydrolytic activity at 20 uM after 4 hrs by LC-MS/MS analysis; assay type: ADME, tissue-based, Oryctolagus cuniculus; in short: as §1
# [15] = Drug degradation in aqueous humor of New Zealand white rabbit assessed as specific hydrolytic activity at 20 uM after 4 hrs by LC-MS/MS analysis; assay type: ADME, tissue-based, Oryctolagus cuniculus, Aqueous humor of eyeball; in short: as §1
# Chain of Rho-associated protein kinase 2 (O75116 whole entry): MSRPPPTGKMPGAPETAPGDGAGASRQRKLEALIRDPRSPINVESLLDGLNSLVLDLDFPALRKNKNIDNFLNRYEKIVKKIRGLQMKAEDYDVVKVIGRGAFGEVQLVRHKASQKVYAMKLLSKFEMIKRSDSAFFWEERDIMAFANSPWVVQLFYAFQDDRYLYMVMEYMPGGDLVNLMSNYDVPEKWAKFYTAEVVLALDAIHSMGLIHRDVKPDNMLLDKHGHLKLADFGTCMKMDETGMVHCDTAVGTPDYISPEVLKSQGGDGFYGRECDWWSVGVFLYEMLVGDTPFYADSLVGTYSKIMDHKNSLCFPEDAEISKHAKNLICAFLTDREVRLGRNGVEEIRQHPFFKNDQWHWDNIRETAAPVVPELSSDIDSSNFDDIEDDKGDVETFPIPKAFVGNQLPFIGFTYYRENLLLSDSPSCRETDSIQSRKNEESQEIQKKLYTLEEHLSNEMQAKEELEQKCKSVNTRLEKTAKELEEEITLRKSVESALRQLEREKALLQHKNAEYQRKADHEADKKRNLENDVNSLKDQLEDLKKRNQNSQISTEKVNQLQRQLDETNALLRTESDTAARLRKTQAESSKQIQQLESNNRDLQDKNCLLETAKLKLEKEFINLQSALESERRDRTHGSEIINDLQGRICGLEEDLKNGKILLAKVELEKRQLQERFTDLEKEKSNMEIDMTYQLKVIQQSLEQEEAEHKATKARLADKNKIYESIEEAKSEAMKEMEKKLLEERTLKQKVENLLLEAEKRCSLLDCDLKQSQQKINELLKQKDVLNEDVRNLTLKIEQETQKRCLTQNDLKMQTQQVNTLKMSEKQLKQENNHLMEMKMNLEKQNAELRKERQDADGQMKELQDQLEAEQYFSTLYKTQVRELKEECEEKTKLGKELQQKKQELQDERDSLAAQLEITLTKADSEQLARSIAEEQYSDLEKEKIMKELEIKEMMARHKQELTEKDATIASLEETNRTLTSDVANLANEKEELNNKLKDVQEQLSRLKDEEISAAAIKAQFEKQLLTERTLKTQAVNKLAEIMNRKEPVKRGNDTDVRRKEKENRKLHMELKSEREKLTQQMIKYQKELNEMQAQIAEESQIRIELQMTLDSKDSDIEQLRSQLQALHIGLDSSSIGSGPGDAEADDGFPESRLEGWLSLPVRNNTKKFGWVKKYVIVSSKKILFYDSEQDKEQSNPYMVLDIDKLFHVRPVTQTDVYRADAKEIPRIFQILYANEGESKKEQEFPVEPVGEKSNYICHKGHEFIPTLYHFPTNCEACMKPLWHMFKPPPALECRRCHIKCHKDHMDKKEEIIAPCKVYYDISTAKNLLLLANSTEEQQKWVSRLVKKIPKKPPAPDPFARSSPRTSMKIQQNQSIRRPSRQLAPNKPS
half-life [1],EC50 [2],IC50 [4],Stability [5],SMILES,further results
> 120 min,6.1 nM,1.2 nM,–,CC(N)c1ccc(C(=O)Nc2ccncc2)cc1-c1ccc(F)cc1 (stereo not given),metabolised at 1 h [3]: < 5%
58 min,–,4.9 nM,Stable,CCCCCOC(=O)c1cccc(-c2cc(C(=O)Nc3ccncc3)ccc2CN)c1,–
7 min,–,12 nM,Stable,NCc1ccc(C(=O)Nc2ccncc2F)cc1-c1cccc(C(=O)OCC2CCCCO2)c1 (stereo not given),–
6 min,–,37 nM,Stable,CC(C)OCCOC(=O)c1cccc(-c2cc(C(=O)Nc3ccncc3F)ccc2CN)c1,–
91 min,8 nM,2.9 nM,Stable,COC(=O)c1cccc(-c2cc(C(=O)Nc3ccncc3)ccc2CN)c1,–
22 min,–,5.5 nM,Stable,CCCCOC(=O)c1cccc(-c2cc(C(=O)Nc3ccncc3)ccc2CN)c1,–
> 120 min,> 1000 nM,167 nM,–,NCc1ccc(C(=O)Nc2ccncc2)cc1-c1cccc(C(=O)O)c1,"Papp at 5 h, 10 µM [6]: < 0.01 ×10⁻⁶ cm/s; metabolised at 1 h [3]: < 5%"
17 min,52 nM,13 nM,Stable,NCc1ccc(C(=O)Nc2ccncc2F)cc1-c1cccc(C(=O)OCC2CCCC2)c1,–
99 min,–,48 nM,Stable,NCc1ccc(C(=O)Nc2ccncc2)cc1-c1cccc(C(=O)OCC2CCCCC2)c1,–
50 min,–,22 nM,Stable,CCCCCCOC(=O)c1cccc(-c2cc(C(=O)Nc3ccncc3)ccc2CN)c1,–
18 min,9.1 nM,1.4 nM,Stable,CCCOC(=O)c1cccc(-c2cc(C(=O)Nc3ccncc3)ccc2CN)c1,–
> 120 min,> 1000 nM,55 nM,–,NCc1ccc(C(=O)Nc2ccncc2F)cc1-c1cccc(C(=O)O)c1,"Papp at 5 h, 10 µM [6]: < 0.01 ×10⁻⁶ cm/s; metabolised at 1 h [3]: < 5%"
31 min,70 nM,5 nM,Stable,NCc1ccc(C(=O)Nc2ccncc2)cc1-c1cccc(C(=O)OCC2CCCC2)c1,–
–,–,102 nM,–,COC(=O)c1ccc(-c2cc(C(=O)Nc3ccncc3)ccc2CN)cc1,–
12 min,170 nM,3.6 nM,Stable,COCCOC(=O)c1cccc(-c2cc(C(=O)Nc3ccncc3)ccc2CN)c1,–
64 min,–,45 nM,Stable,NCc1ccc(C(=O)Nc2ccncc2)cc1-c1cccc(C(=O)OCc2ccccc2)c1,–
> 120 min,200 nM,–,–,C[C@@H](N)[C@H]1CC[C@H](C(=O)Nc2ccncc2)CC1 [Y-27632],metabolised at 1 h [3]: < 5%
< 5 min,16 nM,2.5 nM,Stable,NCc1ccc(C(=O)Nc2ccncc2F)cc1-c1cccc(C(=O)OCC2CCCO2)c1 (stereo not given),half-life at 20 µM [7]: 116 min; Activity (Oryctolagus cuniculus [8]): Non-toxic; Activity (Oryctolagus cuniculus [9]): Active; Activity (Oryctolagus cuniculus [9]; record 2): 0.5%; Drug degradation [10]: 1.52 pmol/min/mg; Drug degradation [11]: 1 pmol/min/mg; Drug degradation [12]: 2.71 pmol/min/mg; Activity (Oryctolagus cuniculus [13]): 28.7%; Drug degradation [14]: 0.22 pmol/min/mg; Drug degradation [15]: 0.12 pmol/min/mg
18 min,–,2.7 nM,Stable,NCc1ccc(C(=O)Nc2ccncc2F)cc1-c1cccc(C(=O)OCC2CC2)c1,–
13 min,–,4.3 nM,Stable,NCc1ccc(C(=O)Nc2ccncc2F)cc1-c1cccc(C(=O)OCC2CCC2)c1,–
18 min,–,8.7 nM,Stable,NCc1ccc(C(=O)Nc2ccncc2F)cc1-c1cccc(C(=O)OC2CCCOC2)c1 (stereo not given),–
19 min,–,5.1 nM,Stable,CCCOC(=O)c1cccc(-c2cc(C(=O)Nc3ccncc3F)ccc2CN)c1,–
65 min,130 nM,7.8 nM,Stable,COC(=O)c1cccc(-c2cc(C(=O)Nc3ccncc3F)ccc2CN)c1,–
> 120 min,–,20 nM,Unstable,NCc1ccc(C(=O)Nc2ccncc2)cc1-c1cccc(C(=O)OC2CCCCC2)c1,–
7 min,–,6.2 nM,Stable,NCc1ccc(C(=O)Nc2ccncc2F)cc1-c1cccc(C(=O)Oc2ccccc2)c1,–
41 min,–,< 1 nM,Stable,CCOC(=O)c1cccc(-c2cc(C(=O)Nc3ccncc3)ccc2CN)c1,–
81 min,–,1.4 nM,Stable,NCc1ccc(C(=O)Nc2ccncc2F)cc1-c1cccc(C(=O)OCCO)c1,–
26 min,28 nM,1.5 nM,Stable,COCCCOC(=O)c1cccc(-c2cc(C(=O)Nc3ccncc3)ccc2CN)c1,–
